Source: the M2OR odorant receptor database

Legend:
Conditions in all cases: stereoisomer not certain
OR10G2 (Homo sapiens) = target: T1, OR10G2 (Homo sapiens) (UniProt Q8NGC3)
T1 sequence (whole entry): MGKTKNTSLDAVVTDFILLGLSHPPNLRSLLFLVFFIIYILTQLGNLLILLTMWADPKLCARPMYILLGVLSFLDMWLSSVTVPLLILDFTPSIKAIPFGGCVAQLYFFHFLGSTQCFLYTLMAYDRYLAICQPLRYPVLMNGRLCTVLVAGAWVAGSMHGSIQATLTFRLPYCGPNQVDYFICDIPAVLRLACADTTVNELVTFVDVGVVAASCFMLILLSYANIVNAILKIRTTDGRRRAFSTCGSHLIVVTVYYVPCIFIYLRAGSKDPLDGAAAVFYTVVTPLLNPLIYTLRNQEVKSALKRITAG
Procedure, shortened: (§1)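 Each receptor–molecule pair is labelled responsive or non-responsive (inactive) according to whether the original authors judged the measured signal statistically different from baseline. The data were taken from the main text and supplementary material of published papers and checked for typos and inconsistencies. Assay methods differed by source, with transient luciferase assays in mammalian cell lines being common.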

OR10G3 (Homo sapiens) = target: T2, OR10G3 (Homo sapiens) (UniProt Q8NGC4)
T2 sequence (whole entry): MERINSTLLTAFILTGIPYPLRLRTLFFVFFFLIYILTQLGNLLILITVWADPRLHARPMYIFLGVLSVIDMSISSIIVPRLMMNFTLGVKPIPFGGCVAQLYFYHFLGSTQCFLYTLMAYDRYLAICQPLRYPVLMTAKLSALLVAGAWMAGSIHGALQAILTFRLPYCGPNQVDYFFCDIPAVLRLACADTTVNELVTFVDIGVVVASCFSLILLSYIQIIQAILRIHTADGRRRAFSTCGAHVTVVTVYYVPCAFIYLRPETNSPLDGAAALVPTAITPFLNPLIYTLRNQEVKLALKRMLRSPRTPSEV
Procedure, shortened: as §1

OR10G4 (Homo sapiens) = target: T3, OR10G4 (Homo sapiens) (UniProt Q8NGN3)
T3 sequence (whole entry): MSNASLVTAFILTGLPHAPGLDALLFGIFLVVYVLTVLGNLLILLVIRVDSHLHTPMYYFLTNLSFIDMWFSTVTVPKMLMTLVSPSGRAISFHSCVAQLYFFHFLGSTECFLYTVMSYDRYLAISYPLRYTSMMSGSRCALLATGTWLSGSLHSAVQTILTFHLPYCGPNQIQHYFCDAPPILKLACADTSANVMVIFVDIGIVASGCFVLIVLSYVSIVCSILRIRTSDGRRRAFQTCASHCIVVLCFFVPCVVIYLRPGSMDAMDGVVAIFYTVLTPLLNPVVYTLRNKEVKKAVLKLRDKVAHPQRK
Procedure, shortened: as §1

OR10G6 (Homo sapiens) = target: T4, OR10G6 (Homo sapiens) (UniProt Q8NH81)
T4 sequence (whole entry): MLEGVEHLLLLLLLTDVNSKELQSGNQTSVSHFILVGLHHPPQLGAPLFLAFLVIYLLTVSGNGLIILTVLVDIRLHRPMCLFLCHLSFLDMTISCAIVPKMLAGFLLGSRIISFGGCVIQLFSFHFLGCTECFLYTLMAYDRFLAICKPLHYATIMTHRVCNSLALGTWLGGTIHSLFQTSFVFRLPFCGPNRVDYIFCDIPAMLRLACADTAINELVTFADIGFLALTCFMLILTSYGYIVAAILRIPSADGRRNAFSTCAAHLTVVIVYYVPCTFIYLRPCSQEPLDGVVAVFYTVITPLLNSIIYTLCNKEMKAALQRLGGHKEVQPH
Procedure, shortened: as §1

OR10G7 (Homo sapiens) = target: T5, OR10G7 (Homo sapiens) (UniProt Q8NGN6)
T5 sequence (whole entry): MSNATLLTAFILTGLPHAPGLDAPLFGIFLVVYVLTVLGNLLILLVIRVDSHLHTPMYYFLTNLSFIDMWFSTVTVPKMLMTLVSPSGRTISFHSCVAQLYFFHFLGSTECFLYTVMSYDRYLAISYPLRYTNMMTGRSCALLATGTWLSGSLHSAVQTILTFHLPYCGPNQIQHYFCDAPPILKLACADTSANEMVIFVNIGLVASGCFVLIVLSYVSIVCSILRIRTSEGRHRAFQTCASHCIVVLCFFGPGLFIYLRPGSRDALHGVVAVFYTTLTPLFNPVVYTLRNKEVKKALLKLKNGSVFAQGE
Procedure, shortened: as §1

OR10G8 (Homo sapiens) = target: T6, OR10G8 (Homo sapiens) (UniProt Q8NGN5)
T6 sequence (whole entry): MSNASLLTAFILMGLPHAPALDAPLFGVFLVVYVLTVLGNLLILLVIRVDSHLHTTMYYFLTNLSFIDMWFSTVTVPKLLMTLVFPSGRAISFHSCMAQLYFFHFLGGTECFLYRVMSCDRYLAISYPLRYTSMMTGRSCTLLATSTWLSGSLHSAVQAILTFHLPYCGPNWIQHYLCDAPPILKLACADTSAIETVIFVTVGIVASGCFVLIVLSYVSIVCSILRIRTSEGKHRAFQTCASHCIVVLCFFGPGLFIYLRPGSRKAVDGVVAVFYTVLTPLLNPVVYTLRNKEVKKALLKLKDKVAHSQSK
Procedure, shortened: as §1

OR10G9 (Homo sapiens) = target: T7, OR10G9 (Homo sapiens) (UniProt Q8NGN4)
T7 sequence (whole entry): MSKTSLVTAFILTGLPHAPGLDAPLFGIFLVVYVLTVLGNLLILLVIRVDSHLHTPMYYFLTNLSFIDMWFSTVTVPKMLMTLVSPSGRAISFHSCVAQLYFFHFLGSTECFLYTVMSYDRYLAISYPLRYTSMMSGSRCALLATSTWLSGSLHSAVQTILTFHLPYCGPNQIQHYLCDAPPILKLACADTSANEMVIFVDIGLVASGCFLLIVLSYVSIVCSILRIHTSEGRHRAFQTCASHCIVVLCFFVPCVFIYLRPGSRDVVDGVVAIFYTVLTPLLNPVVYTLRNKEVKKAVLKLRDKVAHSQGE
Procedure, shortened: as §1

OR10H1 (Homo sapiens) = target: T8, OR10H1 (Homo sapiens) (UniProt Q9Y4A9)
T8 sequence (whole entry): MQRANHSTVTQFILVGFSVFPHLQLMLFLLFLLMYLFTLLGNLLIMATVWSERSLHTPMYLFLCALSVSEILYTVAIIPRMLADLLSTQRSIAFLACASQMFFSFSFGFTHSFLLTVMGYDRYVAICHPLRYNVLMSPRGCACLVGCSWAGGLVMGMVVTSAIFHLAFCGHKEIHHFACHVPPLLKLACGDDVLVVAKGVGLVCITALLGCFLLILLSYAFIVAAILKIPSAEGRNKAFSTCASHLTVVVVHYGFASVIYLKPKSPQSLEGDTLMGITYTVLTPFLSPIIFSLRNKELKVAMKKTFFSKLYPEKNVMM
Procedure, shortened: as §1

OR10H2 (Homo sapiens) = target: T9, OR10H2 (Homo sapiens) (UniProt O60403)
T9 sequence (whole entry): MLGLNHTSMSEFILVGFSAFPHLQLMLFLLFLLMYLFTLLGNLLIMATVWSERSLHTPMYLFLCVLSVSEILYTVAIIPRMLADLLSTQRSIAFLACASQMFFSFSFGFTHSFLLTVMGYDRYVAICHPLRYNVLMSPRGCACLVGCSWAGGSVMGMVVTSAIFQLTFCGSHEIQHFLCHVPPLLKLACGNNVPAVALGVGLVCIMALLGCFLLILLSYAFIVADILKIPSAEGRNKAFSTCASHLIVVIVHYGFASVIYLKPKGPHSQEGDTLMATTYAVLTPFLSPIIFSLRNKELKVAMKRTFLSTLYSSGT
Procedure, shortened: as §1

Measured: odorant receptor agonist call;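 note: active if original authors judged signal statistically different from baseline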

CCCCCC(S)C(C)CO (centres undefined)
inactive: all assays above
